# From ChEMBL document CHEMBL5724801, “EUbOPEN Chemogenomics Library - Multiplex” (2024)
# Several values for one entry are separate records, joined by “and”; a condition that tells them apart may be missing. Equal entries are not always repeated.
# Test system: HEK-293T
# Assay: Multiplex assay against HEK293T
# Assay type: toxicity, cell-based
# Conditions: human
# Procedure, shortened: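 Cells stained live at seeding with Hoechst33342, BioTracker Green Microtubule Cytoskeleton Dye, MitoTracker Red and Annexin V Alexa Fluor 680 were imaged on a CQ1 microscope at 37°C and 5% CO2 after compound addition. Their classification by CellPathfinder machine-learning gating ran from Hoechst high-intensity objects versus normal cells, to healthy, pyknosed or fragmented nuclei among normal cells, to mitotic or apoptotic among pyknosed cells. Tubulin, mitochondrial-mass and membrane-permeability phenotypes are per cents of healthy-nucleus cells.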
# [1] = 12 h, 1 µM, compound concentration 1 uM
# [2] = 12 h, 10 µM, compound concentration 10 uM
# [3] = 24 h, 1 µM, compound concentration 1 uM
# [4] = 24 h, 10 µM, compound concentration 10 uM
# [5] = 48 h, 1 µM, compound concentration 1 uM
# [6] = 48 h, 10 µM, compound concentration 10 uM
structure (smiles),measurement,setting,value
CC(C)CC(=O)Nc1cncc(-c2ccc3[nH]nc(-c4nc5c(-c6cccc(F)c6)cncc5[nH]4)c3c2)c1 [LORECIVIVINT],Population Apoptotic (%),[1],14.17% and 27.84%
same,Population Fragmented Nuclei (%),[1],5.95% and 3.7%
same,Population Hoechst High Intensity Objects (%),[1],0%
same,Population Membrane Permeable-Phenotype (%),[1],0% and 14.29%
same,Population Mitochondria Different-Phenotype (%),[1],48.15% and 42.86%
same,Population Mitotic Cells (%),[1],85.83% and 72.16%
same,Population Normal (%),[1],100%
same,Population Pyknosed Nuclei (%),[1],64.86% and 89.81%
same,Population Tubulin-Different-Phenotype (%),[1],64.81% and 57.14%
same,Total Cell Count,[1],185 and 108
same,Population Apoptotic (%),[2],42.93% and 42.98%
same,Population Fragmented Nuclei (%),[2],3.44% and 7.88%
same,Population Healthy Nuclei (%),[2],23.66% and 18.79%
same,Population Hoechst High Intensity Objects (%),[2],0%
same,Population Membrane Permeable-Phenotype (%),[2],3.23%
same,Population Mitochondria Different-Phenotype (%),[2],19.35% and 6.45%
same,Population Mitotic Cells (%),[2],57.07% and 57.02%
same,Population Normal (%),[2],100%
same,Population Pyknosed Nuclei (%),[2],72.9% and 73.33%
same,Total Cell Count,[2],262 and 165
same,Population Apoptotic (%),[3],54.44% and 66.67%
same,Population Fragmented Nuclei (%),[3],8.33% and 5.61%
same,Population Hoechst High Intensity Objects (%),[3],0.64% and 0%
same,Population Membrane Permeable-Phenotype (%),[3],0%
same,Population Mitochondria Different-Phenotype (%),[3],83.02% and 75%
same,Population Mitotic Cells (%),[3],45.56% and 33.33%
same,Population Normal (%),[3],99.36% and 100%
same,Population Pyknosed Nuclei (%),[3],57.69% and 86.92%
same,Population Tubulin-Different-Phenotype (%),[3],94.34% and 50%
same,Total Cell Count,[3],157 and 107
same,Population Apoptotic (%),[4],59.46% and 44.57%
same,Population Fragmented Nuclei (%),[4],4.4% and 5.7%
same,Population Healthy Nuclei (%),[4],25.79% and 17.54%
same,Population Hoechst High Intensity Objects (%),[4],0.93% and 0%
same,Population Membrane Permeable-Phenotype (%),[4],3.66% and 10%
same,Population Mitotic Cells (%),[4],40.54% and 55.43%
same,Population Normal (%),[4],99.07% and 100%
same,Population Pyknosed Nuclei (%),[4],69.81% and 76.75%
same,Population Tubulin-Different-Phenotype (%),[4],34.15% and 12.5%
same,Total Cell Count,[4],321 and 228
same,Population Apoptotic (%),[5],79.78% and 84.11%
same,Population Fragmented Nuclei (%),[5],10.98% and 4.07%
same,Population Hoechst High Intensity Objects (%),[5],1.2% and 0%
same,Population Mitochondria Different-Phenotype (%),[5],82.46% and 45.45%
same,Population Mitotic Cells (%),[5],20.22% and 15.89%
same,Population Normal (%),[5],98.8% and 100%
same,Population Pyknosed Nuclei (%),[5],54.27% and 86.99%
same,Population Tubulin-Different-Phenotype (%),[5],73.68% and 63.64%
same,Total Cell Count,[5],166 and 123
same,Population Apoptotic (%),[6],54.1% and 55.85%
same,Population Fragmented Nuclei (%),[6],3.22% and 5.44%
same,Population Healthy Nuclei (%),[6],24.93% and 15.9%
same,Population Hoechst High Intensity Objects (%),[6],0.27% and 0.42%
same,Population Membrane Permeable-Phenotype (%),[6],2.15% and 5.26%
same,Population Mitochondria Different-Phenotype (%),[6],30.11% and 18.42%
same,Population Mitotic Cells (%),[6],45.9% and 44.15%
same,Population Normal (%),[6],99.73% and 99.58%
same,Population Pyknosed Nuclei (%),[6],71.85% and 78.66%
same,Population Tubulin-Different-Phenotype (%),[6],15.05% and 18.42%
same,Total Cell Count,[6],374 and 240
